Measurements pooled from the literature.
Each line is one published result; the experiments were not run side by side.
Target: Carbonic anhydrase 2 (CA2, Homo sapiens, UniProt P00918)
Read-out: enzyme activity
Action: inhibitor

With `O=c1[nH]c(=O)n([C@H]2C[C@H](O)[C@@H](CO)O2)cc1/C=C/Br` the Ki was 7440 nM (absorbance).
With `NS(=O)(=O)c1nnc(NC(=O)C2CCC3(CCCCC3)CC2)s1` the Ki was 32.6 nM (stopped-flow).
With `CCOC(=O)N1CCC(=C2c3ccc(Cl)cc3CCc3cccnc32)CC1` the Ki was 8270 nM (absorbance).
`CC(C)CNC(=S)N/N=C/c1ccc(N2CCC(O)CC2)cc1` gave a Ki of 716 nM.
`CN(C)CCC(c1ccccc1)c1ccccn1` (centres unmarked) has a Ki of 14000 nM (absorbance).
With `OC1CCN(c2ccc(/C=N/NC(=S)Nc3ccccc3)cc2)CC1` the Ki was 507 nM.
`CCOCCn1c(C2CCN(CCc3ccc(C(C)(C)C(=O)O)cc3)CC2)nc2ccccc21` has a Ki of 8440 nM (absorbance).
For `OC1CCN(c2ccc(/C=N/NC(=S)NCCc3ccccc3)cc2)CC1`, the Ki was 656 nM.
`NS(=O)(=O)c1cnc(NC(=O)CC2CCCCC2)s1` gave a Ki of 54.3 nM (stopped-flow).
The Ki of `OC1CCN(c2ccc(/C=N/NC(=S)NC3CCCCC3)cc2)CC1` is reported as 482 nM.
With `NS(=O)(=O)c1nnc(NC(=O)C2CC23CCCOC3)s1` (centres unmarked) the Ki was 50.8 nM (stopped-flow).
For `Cc1c(Cl)c(=O)oc2cc(OCCCCSC#N)ccc12`, the Ki was > 100000 nM (stopped-flow).
`O=C(O)COCCN1CCN(C(c2ccccc2)c2ccc(Cl)cc2)CC1` (centres unmarked) has a Ki of 9590 nM (absorbance).
With `Cc1ccccc1CC(=O)Nc1nnc(S(N)(=O)=O)s1` the Ki was 25.7 nM (stopped-flow).
`C[C@H]1c2cccc(O)c2C(=O)C2=C(O)[C@]3(O)C(=O)C(C(N)=O)=C(O)[C@@H](N(C)C)[C@@H]3[C@@H](O)[C@@H]21` has a Ki of 8970 nM (absorbance).
The Ki of `CC1CCCC(C(=O)Nc2nnc(S(N)(=O)=O)s2)C1` (centres unmarked) is reported as 31.5 nM (stopped-flow).
With `OC1CCN(c2ccc(/C=N/NC(=S)NCc3ccccc3)cc2)CC1` the Ki was 561 nM.
For `Cc1cc(=O)oc2cc(OCCCCSC#N)ccc12`, the Ki was > 100000 nM (stopped-flow).
With `NS(=O)(=O)c1nnc(NC(=O)CN2CCC(F)CC2)s1` the Ki was 14.1 nM (stopped-flow).
The Ki of `OC1CCN(c2ccc(/C=N/NC(=S)Nc3ccc(F)cc3)cc2)CC1` is reported as 283 nM.
